In ChEMBL document CHEMBL3098130, “Discovery of Novel Putative Inhibitors of UDP-GlcNAc 2-Epimerase as Potent Antibacterial Agents” (ACS Med Chem Lett, 2013):
≈ marks a conversion by molar mass, not a printed value.

Columns and labels:
Type in all cases: functional
[1] = tested on: Staphylococcus aureus; assay: Antibacterial activity against methicillin-resistant Staphylococcus aureus assessed as growth inhibition at 10 uM measured every 2 mins for 16 to 20 hrs by spectramax 96-well plate reader analysis; settings: read-out: GI
[2] = tested on: Staphylococcus aureus; assay: Antibacterial activity against methicillin-resistant Staphylococcus aureus assessed as growth inhibition at 3 uM measured every 2 mins for 16 to 20 hrs by spectramax 96-well plate reader analysis; settings: read-out: GI
[3] = tested on: Staphylococcus aureus; assay: Antibacterial activity against methicillin-resistant Staphylococcus aureus assessed as growth inhibition at 30 uM measured every 2 mins for 16 to 20 hrs by spectramax 96-well plate reader analysis; settings: read-out: GI
[4] = tested on: Bacillus anthracis; assay: Antibacterial activity against Bacillus anthracis Sterne assessed as growth inhibition at 30 uM measured every 2 mins for 16 to 20 hrs by spectramax 96-well plate reader analysis; settings: read-out: GI
[5] = tested on: Bacillus anthracis; assay: Antibacterial activity against Bacillus anthracis Sterne assessed as growth inhibition at 3 uM measured every 2 mins for 16 to 20 hrs by spectramax 96-well plate reader analysis; settings: read-out: GI
[6] = tested on: Bacillus anthracis; assay: Antibacterial activity against Bacillus anthracis Sterne assessed as growth inhibition at 10 uM measured every 2 mins for 16 to 20 hrs by spectramax 96-well plate reader analysis; settings: read-out: GI
[7] = tested on: Staphylococcus aureus; assay: Antibacterial activity against Staphylococcus aureus 13709 assessed as growth inhibition measured for 3 days by broth microdilution method
In short: (§1)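 MIC by broth microdilution against a panel of Gram-positive and Gram-negative strains (ATCC-type numbers where given). Run in triplicate on three different days.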

[8] = tested on: Bacillus subtilis; assay: Antibacterial activity against Bacillus subtilis 19659 assessed as growth inhibition measured for 3 days by broth microdilution method; in short: as §1

| Structure (SMILES) | inhibition of growth at 10 µM [1] [%] | inhibition of growth at 3 µM [2] [%] | inhibition of growth at 30 µM [3] [%] | inhibition of growth at 30 µM [4] [%] | inhibition of growth at 3 µM [5] [%] | inhibition of growth at 10 µM [6] [%] | MIC ([7]; Staphylococcus aureus, 13709, 72 h, read-out: MIC) [µM] | MIC ([8]; Bacillus subtilis, 19659, 72 h, read-out: MIC) [µM] | MIC [7] [µM] | MIC [8] [µM] |
| --- | --- | --- | --- | --- | --- | --- | --- | --- | --- | --- |
| O=C(O)C(Cc1ccccc1)N1C(=O)/C(=C\c2ccc(-c3cccc(Cl)c3)o2)NC1=S (stereo unspecified) | 0 | 0 | 10 | 90 | 10 | 0 |  |  |  |  |
| O=C(O)C(Cc1ccccc1)N1C(=O)/C(=C\c2ccc(-c3ccc(Br)cc3)o2)NC1=S (stereo unspecified) | 90 | 10 | 90 | 100 | 70 | 100 |  |  |  |  |
| O=C(O)C(Cc1ccccc1)N1C(=O)/C(=C\c2ccc(-c3ccc(I)cc3)o2)NC1=S (stereo unspecified) | 90 | 0 | 90 | 100 | 50 | 100 |  |  |  |  |
| O=C(O)C(Cc1ccccc1)N1C(=O)/C(=C\c2ccc(-c3ccc(OC(F)(F)F)cc3)o2)NC1=S (stereo unspecified) | 10 | 0 | 100 | 100 | 10 | 100 |  |  |  |  |
| O=C(O)C(Cc1ccccc1)N1C(=O)/C(=C\c2ccc(-c3ccc(Cl)c(Cl)c3)s2)NC1=S (stereo unspecified) | 10 | 10 | 40 | 90 | 0 | 110 |  |  |  |  |
| O=C(O)C(Cc1ccccc1)N1C(=O)/C(=C\c2ccc(-c3ccc(Cl)c(Cl)c3)o2)NC1=S (stereo unspecified) | 90 | 20 | 100 | 110 | 110 | 110 |  |  |  |  |
| O=C(O)C(Cc1ccccc1)N1C(=O)/C(=C\c2ccc(-c3ccc(Br)c(Cl)c3)s2)NC1=S (stereo unspecified) | 10 |  | 0 | 90 | 20 | 10 |  |  |  |  |
| O=C(O)C(Cc1ccccc1)N1C(=O)/C(=C\c2ccc(-c3ccc(Br)c(Cl)c3)o2)NC1=S (stereo unspecified) | 100 | 20 | 100 | 100 | 100 | 100 |  |  |  |  |
| O=C(O)C(Cc1ccccc1)N1C(=O)/C(=C\c2ccc(-c3cc(Cl)cc(Cl)c3)o2)NC1=S (stereo unspecified) | 10 | 0 | 90 | 100 | 0 | 0 |  |  |  |  |
| COc1ccc(-c2ccc(/C=C3/NC(=S)N(C(Cc4ccccc4)C(=O)O)C3=O)o2)cc1Cl (stereo unspecified) | 10 | 10 | 80 | 100 | 0 | 30 |  |  |  |  |
| COc1ccc(-c2ccc(/C=C3/NC(=S)N(C(Cc4ccccc4)C(=O)O)C3=O)s2)cc1 (stereo unspecified) | 10 | 0 | 20 | 100 | 0 | 0 |  |  |  |  |
| O=C(O)C(Cc1ccccc1)N1C(=O)/C(=C\c2ccc(-c3ccc(F)cc3)s2)NC1=S (stereo unspecified) | 20 | 20 | 50 | 100 | 0 | 10 |  |  |  |  |
| O=C(O)C(Cc1ccccc1)N1C(=O)/C(=C\c2ccc(-c3ccc(Cl)cc3)s2)NC1=S (stereo unspecified) | 0 | 0 | 90 | 100 | 0 | 100 |  |  |  |  |
| O=C(O)C(Cc1ccccc1)N1C(=O)/C(=C\c2ccc(-c3ccc(Br)cc3)s2)NC1=S (stereo unspecified) | 90 | 20 | 90 | 100 | 80 | 100 |  |  |  |  |
| O=C1NC(=S)NC(=O)C1=Cc1ccc(-c2ccc(Br)c(Cl)c2)o1 |  |  |  | 96.6 |  |  |  |  |  |  |
| O=C1Nc2ccccc2/C1=C1/SC(=S)N(C(Cc2ccccc2)C(=O)O)C1=O (stereo unspecified) |  |  |  | 99.7 |  |  |  |  |  |  |
| O=C(O)[C@@H](Cc1ccccc1)N1C(=O)/C(=C/c2ccc(-c3ccc(Cl)c(Cl)c3)o2)NC1=S |  |  |  |  |  |  | 6.8 (≈ 3.31 µg/mL) | 6.8 (≈ 3.31 µg/mL) |  |  |
| CCC(C(=O)O)N1C(=O)/C(=C\c2ccc(-c3ccc(Cl)c(Cl)c3)o2)NC1=S (stereo unspecified) | 0 | 0 | 90 | 90 | 0 | 100 |  |  |  |  |
| NC(=O)C(Cc1ccccc1)N1C(=O)/C(=C\c2ccc(-c3ccc(Cl)c(Cl)c3)o2)NC1=S (stereo unspecified) | 30 | 0 | 60 | 90 | 20 | 90 |  |  |  |  |
| CCOC(=O)C(Cc1ccccc1)N1C(=O)/C(=C\c2ccc(-c3ccc(Cl)c(Cl)c3)o2)NC1=S (stereo unspecified) | 0 |  | 0 | 0 |  | 50 |  |  |  |  |
| N#CNC(=O)C(Cc1ccccc1)N1C(=O)/C(=C\c2ccc(-c3ccc(Cl)c(Cl)c3)o2)NC1=S (stereo unspecified) | 0 | 0 | 100 | 100 | 0 | 100 |  |  |  |  |
| CS(=O)(=O)NC(=O)C(Cc1ccccc1)N1C(=O)/C(=C\c2ccc(-c3ccc(Cl)c(Cl)c3)o2)NC1=S (stereo unspecified) | 30 | 0 | 60 | 90 | 40 | 100 |  |  |  |  |
| O=C(NS(=O)(=O)C(F)(F)F)C(Cc1ccccc1)N1C(=O)/C(=C\c2ccc(-c3ccc(Cl)c(Cl)c3)o2)NC1=S (stereo unspecified) | 80 | 0 | 90 | 100 | 70 | 100 |  |  |  |  |
| CCC(C(=O)NS(C)(=O)=O)N1C(=O)/C(=C\c2ccc(-c3ccc(Cl)c(Cl)c3)o2)NC1=S (stereo unspecified) | 0 | 0 | 0 | 20 | 10 | 0 |  |  |  |  |
| O=C(O)[C@H](Cc1ccccc1)N1C(=O)/C(=C\c2ccc(-c3ccc(Cl)c(Cl)c3)o2)NC1=S |  |  |  |  |  |  |  |  | 6.8 (≈ 3.31 µg/mL) | 6.8 (≈ 3.31 µg/mL) |
| O=C(O)C(Cc1ccccc1)N1C(=O)/C(=C\c2ccc(-c3ccccc3)o2)NC1=S (stereo unspecified) | 10 | 0 | 10 | 20 | 0 | 10 |  |  |  |  |
| O=C(O)C(Cc1ccccc1)N1C(=O)/C(=C\c2ccc(-c3ccc(Cl)cc3)o2)NC1=S (stereo unspecified) | 20 | 10 | 90 | 100 | 0 | 70 |  |  |  |  |
